Changes are numbered by the printed parent chain.
What was measured:
Conditions in all cases: stereoisomer not certain
[1] = target: T1, OR8D2 (Homo sapiens) (UniProt Q9GZM6)
T1 sequence (whole entry): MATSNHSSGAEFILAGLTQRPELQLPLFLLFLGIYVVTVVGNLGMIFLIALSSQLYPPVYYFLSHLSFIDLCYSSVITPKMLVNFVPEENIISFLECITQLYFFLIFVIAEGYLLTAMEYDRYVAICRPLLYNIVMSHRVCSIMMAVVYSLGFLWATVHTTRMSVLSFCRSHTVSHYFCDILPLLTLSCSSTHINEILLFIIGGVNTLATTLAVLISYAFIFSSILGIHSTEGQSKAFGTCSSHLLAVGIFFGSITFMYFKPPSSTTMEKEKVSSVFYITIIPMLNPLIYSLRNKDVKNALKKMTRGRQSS
How it was run: (§1)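 Whether a receptor–molecule pair is responsive (active) rests on the original authors' judgment that its measured signal was statistically different from baseline. Pairs without that judgment are non-responsive (inactive). Sources used varied assay methods, commonly transient luciferase assays in mammalian cell lines.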

[2] = target: T2, OR8D4 (Homo sapiens) (UniProt Q8NGM9)
T2 sequence (whole entry): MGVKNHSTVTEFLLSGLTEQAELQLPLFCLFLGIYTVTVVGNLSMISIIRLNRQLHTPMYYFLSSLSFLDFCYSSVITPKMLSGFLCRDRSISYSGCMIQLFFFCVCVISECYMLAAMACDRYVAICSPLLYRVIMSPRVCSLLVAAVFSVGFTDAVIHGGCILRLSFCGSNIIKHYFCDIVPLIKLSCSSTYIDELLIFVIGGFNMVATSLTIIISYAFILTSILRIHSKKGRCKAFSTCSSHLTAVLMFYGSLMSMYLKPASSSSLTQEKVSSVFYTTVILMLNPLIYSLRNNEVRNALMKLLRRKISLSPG
How it was run: as §1

[3] = target: T3, OR8G1 (Homo sapiens) (UniProt Q15617)
T3 sequence (whole entry): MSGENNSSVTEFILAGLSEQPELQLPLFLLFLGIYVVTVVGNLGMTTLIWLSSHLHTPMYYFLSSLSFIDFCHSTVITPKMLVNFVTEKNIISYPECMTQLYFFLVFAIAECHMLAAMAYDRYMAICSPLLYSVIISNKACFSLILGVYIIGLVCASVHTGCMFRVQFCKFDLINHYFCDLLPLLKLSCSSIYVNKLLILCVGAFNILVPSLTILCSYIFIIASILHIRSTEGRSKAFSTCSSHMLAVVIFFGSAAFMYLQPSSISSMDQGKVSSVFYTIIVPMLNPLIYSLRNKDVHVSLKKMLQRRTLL
How it was run: as §1

[4] = target: T4, OR8G5 (Homo sapiens) (UniProt Q8NG78)
T4 sequence (whole entry): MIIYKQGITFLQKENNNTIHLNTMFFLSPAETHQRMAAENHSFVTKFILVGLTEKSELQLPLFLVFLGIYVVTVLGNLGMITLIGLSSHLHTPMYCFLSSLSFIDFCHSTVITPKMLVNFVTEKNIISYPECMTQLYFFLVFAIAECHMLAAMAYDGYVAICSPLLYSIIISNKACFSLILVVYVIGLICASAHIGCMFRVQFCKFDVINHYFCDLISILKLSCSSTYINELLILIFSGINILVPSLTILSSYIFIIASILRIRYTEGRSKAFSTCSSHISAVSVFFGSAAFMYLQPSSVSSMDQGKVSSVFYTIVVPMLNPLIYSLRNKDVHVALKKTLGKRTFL
How it was run: as §1

[5] = target: T5, OR8H1 (Homo sapiens) (UniProt Q8NGG4)
T5 sequence (whole entry): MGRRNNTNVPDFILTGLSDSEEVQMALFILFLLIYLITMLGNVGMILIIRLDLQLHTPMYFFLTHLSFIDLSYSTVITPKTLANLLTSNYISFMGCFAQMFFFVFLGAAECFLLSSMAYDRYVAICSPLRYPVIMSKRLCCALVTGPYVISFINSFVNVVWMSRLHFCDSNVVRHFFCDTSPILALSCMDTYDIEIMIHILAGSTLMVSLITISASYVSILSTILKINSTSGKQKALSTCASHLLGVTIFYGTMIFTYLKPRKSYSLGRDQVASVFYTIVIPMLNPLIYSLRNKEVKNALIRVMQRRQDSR
How it was run: as §1

[6] = target: T6, OR8H2 (Homo sapiens) (UniProt Q8N162)
T6 sequence (whole entry): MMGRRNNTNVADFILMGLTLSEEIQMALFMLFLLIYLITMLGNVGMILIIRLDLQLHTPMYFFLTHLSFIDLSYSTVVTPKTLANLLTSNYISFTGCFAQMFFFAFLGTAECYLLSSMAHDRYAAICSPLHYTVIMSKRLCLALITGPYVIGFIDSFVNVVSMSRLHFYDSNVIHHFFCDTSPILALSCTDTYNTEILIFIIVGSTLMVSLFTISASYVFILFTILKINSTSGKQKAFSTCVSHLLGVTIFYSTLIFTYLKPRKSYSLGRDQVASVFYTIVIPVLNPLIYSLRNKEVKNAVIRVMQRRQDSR
How it was run: as §1

[7] = target: T7, OR8H3 (Homo sapiens) (UniProt Q8N146)
T7 sequence (whole entry): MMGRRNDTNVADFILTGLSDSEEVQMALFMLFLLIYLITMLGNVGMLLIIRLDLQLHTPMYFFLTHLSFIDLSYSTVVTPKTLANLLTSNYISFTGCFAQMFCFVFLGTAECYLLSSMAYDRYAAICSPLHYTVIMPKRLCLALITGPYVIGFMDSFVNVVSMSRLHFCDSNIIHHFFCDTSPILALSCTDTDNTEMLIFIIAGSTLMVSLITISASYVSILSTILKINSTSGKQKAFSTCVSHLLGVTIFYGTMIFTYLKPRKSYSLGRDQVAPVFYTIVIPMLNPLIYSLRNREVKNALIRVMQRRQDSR
How it was run: as §1

[8] = target: T8, OR8I2 (Homo sapiens) (UniProt Q8N0Y5)
T8 sequence (whole entry): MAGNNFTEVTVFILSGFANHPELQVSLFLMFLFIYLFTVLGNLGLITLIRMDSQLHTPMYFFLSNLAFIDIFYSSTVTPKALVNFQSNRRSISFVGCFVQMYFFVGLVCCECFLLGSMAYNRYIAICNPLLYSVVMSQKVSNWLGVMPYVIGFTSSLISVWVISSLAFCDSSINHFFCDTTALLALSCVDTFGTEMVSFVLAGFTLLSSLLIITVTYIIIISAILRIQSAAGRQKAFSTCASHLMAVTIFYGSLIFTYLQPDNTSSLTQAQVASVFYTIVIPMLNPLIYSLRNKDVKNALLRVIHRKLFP
How it was run: as §1

[9] = target: T9, OR8J1 (Homo sapiens) (UniProt Q8NGP2)
T9 sequence (whole entry): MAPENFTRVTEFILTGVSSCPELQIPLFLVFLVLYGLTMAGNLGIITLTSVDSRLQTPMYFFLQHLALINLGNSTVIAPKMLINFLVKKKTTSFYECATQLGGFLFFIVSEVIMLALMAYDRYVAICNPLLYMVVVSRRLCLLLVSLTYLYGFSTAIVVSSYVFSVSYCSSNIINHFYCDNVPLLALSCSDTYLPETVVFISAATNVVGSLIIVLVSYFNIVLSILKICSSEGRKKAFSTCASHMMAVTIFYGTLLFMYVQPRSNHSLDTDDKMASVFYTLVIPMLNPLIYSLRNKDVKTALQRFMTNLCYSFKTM
How it was run: as §1

[10] = target: T10, OR8J3 (Homo sapiens) (UniProt Q8NGG0)
T10 sequence (whole entry): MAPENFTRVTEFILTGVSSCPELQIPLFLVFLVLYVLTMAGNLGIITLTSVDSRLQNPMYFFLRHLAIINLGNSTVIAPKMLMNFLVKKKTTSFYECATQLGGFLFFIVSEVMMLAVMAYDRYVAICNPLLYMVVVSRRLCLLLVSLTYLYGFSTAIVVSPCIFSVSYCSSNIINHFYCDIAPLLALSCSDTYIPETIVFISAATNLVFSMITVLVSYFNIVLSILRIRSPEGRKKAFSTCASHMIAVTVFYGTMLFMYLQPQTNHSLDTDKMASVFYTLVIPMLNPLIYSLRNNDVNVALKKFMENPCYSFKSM
How it was run: as §1

[11] = target: T11, OR8K1 (Homo sapiens) (UniProt Q8NGG5)
T11 sequence (whole entry): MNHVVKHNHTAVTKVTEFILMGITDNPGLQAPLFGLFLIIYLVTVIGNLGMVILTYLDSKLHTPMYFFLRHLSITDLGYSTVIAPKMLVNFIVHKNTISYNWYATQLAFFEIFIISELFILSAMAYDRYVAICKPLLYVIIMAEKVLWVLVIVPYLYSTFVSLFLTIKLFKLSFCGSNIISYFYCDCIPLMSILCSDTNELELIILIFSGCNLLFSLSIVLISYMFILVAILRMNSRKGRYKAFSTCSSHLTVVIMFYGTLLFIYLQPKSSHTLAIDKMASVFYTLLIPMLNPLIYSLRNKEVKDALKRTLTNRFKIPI
How it was run: as §1

[12] = target: T12, OR8K3 (Homo sapiens) (UniProt Q8NH51)
T12 sequence (whole entry): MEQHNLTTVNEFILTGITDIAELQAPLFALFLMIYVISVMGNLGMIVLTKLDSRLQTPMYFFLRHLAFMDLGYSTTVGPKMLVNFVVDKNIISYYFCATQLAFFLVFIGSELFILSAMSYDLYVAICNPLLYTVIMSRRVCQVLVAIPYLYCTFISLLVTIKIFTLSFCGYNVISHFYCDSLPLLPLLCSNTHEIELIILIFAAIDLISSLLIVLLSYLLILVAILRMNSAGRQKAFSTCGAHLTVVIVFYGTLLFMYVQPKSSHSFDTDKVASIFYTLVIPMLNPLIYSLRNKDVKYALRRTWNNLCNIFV
How it was run: as §1

[13] = target: T13, OR8K5 (Homo sapiens) (UniProt Q8NH50)
T13 sequence (whole entry): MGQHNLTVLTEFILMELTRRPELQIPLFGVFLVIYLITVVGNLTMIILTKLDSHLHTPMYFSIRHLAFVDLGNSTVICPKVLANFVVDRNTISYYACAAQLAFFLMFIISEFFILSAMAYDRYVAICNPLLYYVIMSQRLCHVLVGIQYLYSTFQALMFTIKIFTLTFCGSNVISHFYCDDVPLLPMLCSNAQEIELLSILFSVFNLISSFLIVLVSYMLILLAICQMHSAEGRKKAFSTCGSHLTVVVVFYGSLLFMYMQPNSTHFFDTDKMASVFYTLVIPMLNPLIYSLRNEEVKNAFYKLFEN
How it was run: as §1

[14] = target: T14, OR8S1 (Homo sapiens) (UniProt Q8NH09)
T14 sequence (whole entry): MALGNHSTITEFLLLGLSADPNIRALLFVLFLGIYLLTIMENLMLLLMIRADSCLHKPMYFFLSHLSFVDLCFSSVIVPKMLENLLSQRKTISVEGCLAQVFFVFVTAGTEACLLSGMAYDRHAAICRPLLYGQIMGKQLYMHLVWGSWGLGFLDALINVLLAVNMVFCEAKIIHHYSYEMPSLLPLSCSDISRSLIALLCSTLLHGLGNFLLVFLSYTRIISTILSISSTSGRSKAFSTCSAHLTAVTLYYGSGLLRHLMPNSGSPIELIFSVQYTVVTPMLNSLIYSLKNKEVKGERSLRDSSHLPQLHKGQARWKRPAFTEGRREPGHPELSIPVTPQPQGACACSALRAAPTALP
How it was run: as §1

[15] = test system: T15, OR8D4 C120Y R133K
T15 sequence (whole entry): T2 sequence (whole entry) with C120Y, R133K
How it was run: as §1

[16] = test system: T16, OR8H2 H120Y Y169C V284M
T16 sequence (whole entry): T6 sequence (whole entry) with H120Y, Y169C, V284M
How it was run: as §1

[17] = test system: T17, OR8H3
T17 sequence (whole entry): T7 sequence (whole entry) with P137S
How it was run: as §1

[18] = test system: T18, OR8J1
T18 sequence (whole entry): T9 sequence (whole entry) with Y120C
How it was run: as §1

[19] = test system: T19, OR8J3 E4V
T19 sequence (whole entry): T10 sequence (whole entry) with E4V
How it was run: as §1

[20] = target: OR8J2 (Homo sapiens) (UniProt Q8NGG1)
Chain of OR8J2 (Homo sapiens) (Q8NGG1 whole entry): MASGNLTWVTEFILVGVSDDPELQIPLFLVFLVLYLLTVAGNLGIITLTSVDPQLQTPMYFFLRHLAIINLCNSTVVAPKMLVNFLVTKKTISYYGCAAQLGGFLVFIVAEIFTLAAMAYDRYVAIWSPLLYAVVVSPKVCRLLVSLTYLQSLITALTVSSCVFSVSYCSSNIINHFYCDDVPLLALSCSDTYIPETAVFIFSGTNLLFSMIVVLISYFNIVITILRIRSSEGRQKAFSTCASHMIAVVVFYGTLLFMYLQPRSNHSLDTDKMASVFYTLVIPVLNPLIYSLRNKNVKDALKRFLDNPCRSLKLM
How it was run: as §1

Measured: odorant receptor agonist call;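 further: active if original authors judged signal statistically different from baseline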

CCC(S)C(C)CO (stereo unspecified)
inactive: [1] | [2] | [3] | [4] | [5] | [6] | [7] | [8] | [9] | [10] | [11] | [12] | [13] | [14]

O=c1ccc2ccccc2o1
inactive: [13]

CCCCCC(S)C(C)CO (stereo unspecified)
inactive: [1] | [2] | [3] | [4] | [5] | [6] | [7] | [8] | [9] | [10] | [11] | [12] | [13] | [14]

CCC1OC(C)=C(O)C1=O (stereo unspecified)
inactive: [1] | [2] | [15] | [3] | [4] | [5] | [6] | [16] | [7] | [17] | [8] | [9] | [18] | [10] | [19] | [11] | [12] | [13] | [14]

CC(=O)c1c(C)c([N+](=O)[O-])c(C(C)(C)C)c([N+](=O)[O-])c1C
inactive: [1] | [2] | [3] | [4] | [5] | [6] | [7] | [8] | [9] | [20] | [10] | [11] | [12] | [13] | [14]

CCCCCC(=O)C(C)C(C)=O (stereo unspecified)
inactive: [1] | [2] | [3] | [4] | [5] | [6] | [7] | [8] | [9] | [10] | [11] | [12] | [13] | [14]

O=C1CCOc2ccccc21
inactive: [13]

CC1CCCCCCCCCCCCC(=O)C1 (stereo unspecified)
inactive: [1] | [2] | [3] | [4] | [5] | [6] | [7] | [8] | [9] | [20] | [10] | [11] | [12] | [13] | [14]

CC1=NC(C)C(C)S1 (stereo unspecified)
inactive: [1] | [2] | [15] | [3] | [4] | [5] | [6] | [16] | [7] | [17] | [8] | [9] | [18] | [10] | [19] | [11] | [12] | [13] | [14]

CCCCCCC=CCCC=O
inactive: [1] | [2] | [15] | [3] | [4] | [5] | [6] | [16] | [7] | [17] | [8] | [9] | [18] | [10] | [19] | [11] | [12] | [13] | [14]

From the M2OR odorant receptor database
